Assay results reported in PMC8592288 (Bioorganic chemistry, 2021).

Experiments:
VDR [1] = biological target: T1, VDR (Homo sapiens, UniProt P11473); assay: VDR-mediated transcription assay, CYP24A1-luciferase reporter in HEK293 cells; format: cell-based; conditions: HEK293, maximum reached before decrease due to toxicity
T1 sequence (P11473 1-427): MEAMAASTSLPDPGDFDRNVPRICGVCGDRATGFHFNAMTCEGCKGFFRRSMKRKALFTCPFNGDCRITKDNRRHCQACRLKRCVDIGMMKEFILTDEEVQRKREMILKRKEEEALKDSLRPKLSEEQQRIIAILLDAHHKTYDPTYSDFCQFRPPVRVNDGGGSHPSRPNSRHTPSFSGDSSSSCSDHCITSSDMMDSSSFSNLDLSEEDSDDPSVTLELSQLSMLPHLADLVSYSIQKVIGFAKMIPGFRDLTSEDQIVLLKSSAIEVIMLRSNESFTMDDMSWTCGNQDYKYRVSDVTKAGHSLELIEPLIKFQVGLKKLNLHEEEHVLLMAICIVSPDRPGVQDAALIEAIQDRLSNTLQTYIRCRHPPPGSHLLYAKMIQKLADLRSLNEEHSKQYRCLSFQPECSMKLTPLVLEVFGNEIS
Summary of the method: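 HEK293 cells grown in DMEM high glucose with NEAA, 10 mM HEPES and 10% FBS. Transfected with VDR-CMV and CYP24A1 promoter-luciferase plasmids (Lipofectamine LTX/PLUS) for 16 h at 37 °C. Cells replated at 400,000 cells/mL onto Matrigel-treated 384-well plates for 4 h. […] Bright-Glo luminescence; n = 8; non-linear regression.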

VDR [2] = biological target: T1, VDR; assay: VDR transcription assay in the presence of 100 nM 1,25; format: cell-based
HEK293 cells = assay: Viability assay, CellTiter-Glo; format: cell-based; conditions: HEK293, 18 h exposure
Summary of the method: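 HEK293 cells transfected and dosed as in the VDR transcription assay. After 18 h at 37 °C, 5% CO2, CellTiter-Glo luminescence measured (intracellular ATP). Eight measurements per concentration, averaged with SEM. LD50 derived by non-linear regression.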

[3] = subcutaneous administration; cited from earlier work
RAW264.7 = assay: Griess assay, NO in IFNγ/LPS-activated RAW264.7 macrophages; format: cell-based, mouse; conditions: INFγ/LPS activated RAW264.7; 1,25(OH)2D3 20 nM, CTA 5 and 20 μM; 24-hour treatment
IL-1β [4] = assay: HTRF IL1β cytokine assay, supernatant of activated RAW264.7 macrophages; format: cell-based, mouse; conditions: INFγ/LPS activated RAW264.7; 1,25(OH)2D3 20 nM, CTA 20 μM
GST-hPXR-LBD = GST-hPXR-LBD (Homo sapiens, UniProt O75469); assay: TR-FRET competition assay for PXR; format: binding; conditions: CTA at 10 or 50 μM
Chain of GST-hPXR-LBD (O75469 146-433 limits assumed): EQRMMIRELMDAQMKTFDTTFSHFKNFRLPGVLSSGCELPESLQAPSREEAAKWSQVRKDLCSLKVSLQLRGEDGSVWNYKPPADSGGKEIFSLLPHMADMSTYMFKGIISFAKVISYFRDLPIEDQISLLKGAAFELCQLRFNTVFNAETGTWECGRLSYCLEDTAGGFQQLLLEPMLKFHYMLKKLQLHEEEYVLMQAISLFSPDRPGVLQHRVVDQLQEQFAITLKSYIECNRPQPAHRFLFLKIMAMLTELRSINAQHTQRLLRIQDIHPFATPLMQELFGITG
Summary of the method: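 TR-FRET competition in pH 7.5 buffer (50 mM Tris, 50 mM KCl, 20 mM MgCl2, 1 mM CHAPS, 0.1 mg/mL BSA, 0.05 mM DTT). Test compound added in DMSO (0.4% final); TO901317 as positive control. After 30 min, excitation 340 nm, ratio 520/490 nm ×10000. n = 8.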

GST-CAR-LBD = GST-CAR-LBD (Homo sapiens, UniProt Q14994); assay: TR-FRET coactivator binding assay for CAR; format: biochemical; conditions: CTA at 10 or 50 μM
Chain of GST-CAR-LBD (Q14994 109-352 limits assumed): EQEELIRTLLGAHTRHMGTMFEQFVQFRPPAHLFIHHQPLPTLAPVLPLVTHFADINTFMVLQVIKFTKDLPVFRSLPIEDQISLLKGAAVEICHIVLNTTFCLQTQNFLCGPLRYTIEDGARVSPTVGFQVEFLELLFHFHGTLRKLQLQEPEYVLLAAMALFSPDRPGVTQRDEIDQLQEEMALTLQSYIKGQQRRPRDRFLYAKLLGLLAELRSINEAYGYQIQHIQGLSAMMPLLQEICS

TRα-LBD = TRα-LBD (Homo sapiens, UniProt P10827); assay: Fluorescence polarization coactivator binding assay; format: biochemical
Chain of TRα-LBD (P10827 148-410 isoform P10827-2 limits assumed): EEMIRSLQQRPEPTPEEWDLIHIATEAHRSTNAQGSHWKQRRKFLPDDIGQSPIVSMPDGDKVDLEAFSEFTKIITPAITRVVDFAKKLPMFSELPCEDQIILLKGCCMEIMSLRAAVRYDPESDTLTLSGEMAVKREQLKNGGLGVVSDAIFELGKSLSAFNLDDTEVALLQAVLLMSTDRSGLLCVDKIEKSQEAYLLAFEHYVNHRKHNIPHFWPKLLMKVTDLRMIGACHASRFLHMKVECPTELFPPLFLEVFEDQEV
Summary of the method: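 FP coactivator binding with TRα-LBD (1 μM), Texas Red-labelled SRC2–2 (7 nM) and triiodothyronine (100 nM). Incubated 3 h at room temperature; polarization read at 595/615 nm (Ex/Em). Two independent experiments, quadruplicate wells.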

TRβ-LBD = TRβ-LBD (Homo sapiens, UniProt P10828); assay: Fluorescence polarization coactivator binding assay; format: biochemical
Chain of TRβ-LBD (P10828 217-461 limits assumed): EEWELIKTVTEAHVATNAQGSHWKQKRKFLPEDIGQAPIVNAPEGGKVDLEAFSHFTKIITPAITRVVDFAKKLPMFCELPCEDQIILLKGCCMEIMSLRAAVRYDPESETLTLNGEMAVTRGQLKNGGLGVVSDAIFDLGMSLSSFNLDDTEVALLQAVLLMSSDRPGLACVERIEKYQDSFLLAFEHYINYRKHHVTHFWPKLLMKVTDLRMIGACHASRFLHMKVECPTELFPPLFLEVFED
Summary of the method: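 TRβ-LBD used at 0.8 μM, with 7 nM Texas Red-SRC2–2 peptide and 1 μM triiodothyronine. Incubated 3 h at room temperature; fluorescence polarization measured at Ex/Em 595/615 nm. Two independent experiments in quadruplicate.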

RARα = RARα (Homo sapiens, UniProt P10276); assay: Gal4 hybrid reporter transcription assay in HEK293T cells; format: cell-based; conditions: 1 μM CTA, 16 h
Chain of RARα (P10276 183-417 limits assumed): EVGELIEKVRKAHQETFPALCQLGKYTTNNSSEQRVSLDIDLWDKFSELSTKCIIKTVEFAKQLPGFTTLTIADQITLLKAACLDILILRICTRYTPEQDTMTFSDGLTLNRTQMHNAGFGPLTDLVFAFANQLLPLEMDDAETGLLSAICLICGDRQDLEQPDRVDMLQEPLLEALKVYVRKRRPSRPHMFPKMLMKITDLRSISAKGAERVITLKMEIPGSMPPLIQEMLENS
Summary of the method: (§1)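 HEK293T cells transfected using Lipofectamine LTX with pFR-Luc, pRL-SV40 and pFA-CMV plasmids encoding Gal4 fusions of the human receptor LBDs. Cells then held 16 h in OptiMEM with penicillin/streptomycin, 1 μM test compound and 0.1% DMSO. Dual-Glo luciferase read-out. Controls: 0.1% DMSO, and 1 μM TO901317 or 1 μM tretinoin as reference agonists. Duplicates, four independent repeats.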

PPARγ-LBD = PPARγ-LBD (Homo sapiens, UniProt P37231); assay: Fluorescence polarization coactivator binding assay; format: biochemical
Chain of PPARγ-LBD (P37231 238-503 limits assumed, species assumed): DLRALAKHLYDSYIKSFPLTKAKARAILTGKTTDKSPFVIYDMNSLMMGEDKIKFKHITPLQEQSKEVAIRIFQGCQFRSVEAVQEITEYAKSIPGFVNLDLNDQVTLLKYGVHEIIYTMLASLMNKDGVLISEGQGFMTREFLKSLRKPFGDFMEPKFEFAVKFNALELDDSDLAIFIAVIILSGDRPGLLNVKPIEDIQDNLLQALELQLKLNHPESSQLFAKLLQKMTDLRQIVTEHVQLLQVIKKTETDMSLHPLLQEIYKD
Summary of the method: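 Mix of PPARγ-LBD (5 μM), Texas Red-labelled DRIP2 coactivator peptide (7 nM) and rosiglitazone (5 μM). Held 3 h at room temperature, then fluorescence polarization read at Ex/Em 595/615 nm. Two independent experiments in quadruplicate.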

LXR α = LXR α (Homo sapiens, UniProt Q13133); assay: Gal4 hybrid reporter transcription assay in HEK293T cells; format: cell-based; conditions: 1 μM CTA, 16 h
Chain of LXR α (Q13133 209-447 limits assumed): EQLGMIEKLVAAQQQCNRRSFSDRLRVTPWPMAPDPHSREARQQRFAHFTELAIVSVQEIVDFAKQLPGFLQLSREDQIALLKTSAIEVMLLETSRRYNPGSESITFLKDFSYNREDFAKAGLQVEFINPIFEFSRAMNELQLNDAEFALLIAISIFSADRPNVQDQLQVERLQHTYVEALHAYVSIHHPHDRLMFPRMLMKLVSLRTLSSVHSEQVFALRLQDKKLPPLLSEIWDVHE
Summary of the method: as §1

LXR β = LXR β (Homo sapiens, UniProt P55055); assay: as above; format: cell-based; conditions: 1 μM CTA, 16 h
Chain of LXR β (P55055 222-460 limits assumed): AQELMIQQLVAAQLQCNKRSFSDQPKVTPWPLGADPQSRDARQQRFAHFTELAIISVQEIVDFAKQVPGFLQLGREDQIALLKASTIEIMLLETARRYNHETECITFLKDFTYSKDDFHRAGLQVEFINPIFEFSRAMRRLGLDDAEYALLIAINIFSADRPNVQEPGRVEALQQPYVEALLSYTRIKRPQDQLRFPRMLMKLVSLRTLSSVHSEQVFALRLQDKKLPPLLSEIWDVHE
Summary of the method: as §1

hFXR = hFXR (Homo sapiens, UniProt Q96RI1); assay: FXR transcription assay, BSEP-luciferase in HeLa cells; format: cell-based; conditions: 24 h
Chain of hFXR (Q96RI1 whole entry): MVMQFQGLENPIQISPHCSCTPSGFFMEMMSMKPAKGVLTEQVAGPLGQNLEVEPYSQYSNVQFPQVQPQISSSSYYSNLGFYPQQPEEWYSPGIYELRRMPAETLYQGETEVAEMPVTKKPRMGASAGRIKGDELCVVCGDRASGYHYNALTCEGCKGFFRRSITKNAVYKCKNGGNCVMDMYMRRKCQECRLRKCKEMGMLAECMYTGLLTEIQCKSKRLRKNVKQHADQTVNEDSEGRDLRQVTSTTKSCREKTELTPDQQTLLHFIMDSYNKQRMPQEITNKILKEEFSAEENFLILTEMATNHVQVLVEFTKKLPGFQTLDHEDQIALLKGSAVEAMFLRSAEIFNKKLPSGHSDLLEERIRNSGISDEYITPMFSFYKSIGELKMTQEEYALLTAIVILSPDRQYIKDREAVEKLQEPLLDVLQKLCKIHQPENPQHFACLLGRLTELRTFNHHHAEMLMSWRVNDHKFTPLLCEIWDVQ
Chain of hFXR (P19793 whole entry partner): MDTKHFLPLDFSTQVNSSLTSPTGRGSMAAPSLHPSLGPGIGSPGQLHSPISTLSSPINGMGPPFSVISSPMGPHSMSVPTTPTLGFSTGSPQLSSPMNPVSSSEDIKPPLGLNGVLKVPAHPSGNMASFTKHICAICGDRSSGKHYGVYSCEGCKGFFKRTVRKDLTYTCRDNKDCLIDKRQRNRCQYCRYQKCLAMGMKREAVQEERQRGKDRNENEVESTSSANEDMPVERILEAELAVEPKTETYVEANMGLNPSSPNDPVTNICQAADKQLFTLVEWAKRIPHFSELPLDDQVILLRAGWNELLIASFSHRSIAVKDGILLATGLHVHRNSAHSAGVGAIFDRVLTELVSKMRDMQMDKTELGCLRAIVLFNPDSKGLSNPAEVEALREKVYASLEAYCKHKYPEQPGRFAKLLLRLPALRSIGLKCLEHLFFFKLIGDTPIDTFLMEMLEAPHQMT
Summary of the method: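 HeLa cells grown in DMEM high glucose with 10% FCS, seeded at 8000 cells/well 24 h before transfection, then switched to 0.5% charcoal-stripped FCS. Calcium phosphate co-transfection with pcDNA3-hFXR, pSG5-hRXR, a BSEP promoter-luciferase (pGL3basic) reporter and pRL-SV40. Test compound added in 0.1% DMSO in phenol red-free medium for 24 h. Dual-Glo luciferase read-out. Controls: 0.1% DMSO and 1 μM GW4064. Triplicates, four independent repeats.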

ERα-LBD = ERα-LBD (Homo sapiens, UniProt P03372); assay: Fluorescence polarization coactivator binding assay; format: biochemical
Chain of ERα-LBD (P03372 311-547 limits assumed, species assumed): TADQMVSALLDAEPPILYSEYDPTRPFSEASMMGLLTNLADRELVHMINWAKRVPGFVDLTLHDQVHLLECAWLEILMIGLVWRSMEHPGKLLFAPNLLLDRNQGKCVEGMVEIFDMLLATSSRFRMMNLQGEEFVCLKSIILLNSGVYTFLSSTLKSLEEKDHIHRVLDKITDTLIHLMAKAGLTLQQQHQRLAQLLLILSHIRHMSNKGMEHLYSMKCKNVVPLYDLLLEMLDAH
Summary of the method: (§2)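 For ERα and ERβ, 1 μM LBD was mixed with 7 nM Texas Red-SRC2–2 coactivator peptide and 100 nM estradiol. After 3 h at room temperature, fluorescence polarization was read at Ex/Em 595/615 nm. Two independent experiments in quadruplicate.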

ERβ-LBD = ERβ-LBD (Homo sapiens, UniProt Q92731); assay: as above; format: biochemical
Chain of ERβ-LBD (Q92731 264-498 limits assumed, species assumed): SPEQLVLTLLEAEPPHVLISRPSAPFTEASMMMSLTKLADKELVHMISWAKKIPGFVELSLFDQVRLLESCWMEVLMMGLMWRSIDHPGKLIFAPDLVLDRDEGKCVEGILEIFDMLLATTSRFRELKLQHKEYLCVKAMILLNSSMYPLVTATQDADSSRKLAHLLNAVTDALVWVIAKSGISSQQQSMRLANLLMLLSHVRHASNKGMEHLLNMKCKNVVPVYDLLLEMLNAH
Summary of the method: as §2

AR-LBD = AR-LBD (Homo sapiens, UniProt P10275); assay: Fluorescence polarization coactivator binding assay; format: biochemical
Chain of AR-LBD (P10275 669-900 limits assumed): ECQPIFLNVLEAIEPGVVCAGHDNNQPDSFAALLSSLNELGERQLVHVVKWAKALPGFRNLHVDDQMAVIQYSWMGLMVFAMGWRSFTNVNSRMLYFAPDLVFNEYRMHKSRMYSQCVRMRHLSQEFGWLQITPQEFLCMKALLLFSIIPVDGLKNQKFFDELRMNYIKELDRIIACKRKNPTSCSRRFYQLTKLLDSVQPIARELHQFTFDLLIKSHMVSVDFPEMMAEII
Summary of the method: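 Coactivator recruitment read by fluorescence polarization. AR-LBD at 5 μM with 7 nM Texas Red-labelled SRC2–3 peptide and 100 nM dihydrotestosterone. Incubated 3 h at room temperature, then read at Ex/Em 595/615 nm. Two independent experiments, each in quadruplicate.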

RXRα-LBD = RXRα-LBD (Homo sapiens, UniProt P19793); assay: Fluorescence polarization coactivator binding assay; format: biochemical
Chain of RXRα-LBD (P19793 227-458 limits assumed): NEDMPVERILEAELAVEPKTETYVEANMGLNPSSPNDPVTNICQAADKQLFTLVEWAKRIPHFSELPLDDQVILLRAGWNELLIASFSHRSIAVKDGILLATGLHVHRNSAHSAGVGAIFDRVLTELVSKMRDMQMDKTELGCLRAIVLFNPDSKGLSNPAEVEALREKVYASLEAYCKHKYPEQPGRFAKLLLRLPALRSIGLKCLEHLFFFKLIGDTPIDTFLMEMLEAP
Summary of the method: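 RXRα-LBD (1 μM) combined with Texas Red-SRC2–3 peptide (7 nM) and bexarotene (2 μM). Incubated 3 h at room temperature; polarization detected at 595/615 nm. Two independent experiments, each in quadruplicate.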

CYP24A1 [5] = assay: RT-PCR of VDR target gene CYP24A1 in Caco2 cells; format: cell-based, human
RAW264.7 cells = assay: Cytotoxicity on RAW264.7 cells, CellTiter-Glo; format: cell-based, mouse; conditions: RAW264.7, concentrations up to 100 μM
iNOS = assay: RT-PCR of iNOS in IFNγ/LPS-activated RAW264.7 macrophages; format: cell-based, mouse; conditions: INFγ/LPS activated RAW264.7, CTA 5 and 20 μM
IL-1β [6] = assay: RT-PCR of IL-1β in IFNγ/LPS-activated RAW264.7 macrophages; format: cell-based, mouse; conditions: INFγ/LPS activated RAW264.7, CTA 5 and 20 μM
CYP24A1 [7] = conditions: at 7.5 μM; cited from earlier work
[8] = test system: ligand binding domain (LBD) of the VDR; conditions: two-hybrid assay; cited from earlier work
[9] = biological target: T2, Danio Rerio vitamin D receptor ligand binding domain (Danio rerio, UniProt Q9PTN2 156-453); assay: crystal structure
T2 sequence (looked up): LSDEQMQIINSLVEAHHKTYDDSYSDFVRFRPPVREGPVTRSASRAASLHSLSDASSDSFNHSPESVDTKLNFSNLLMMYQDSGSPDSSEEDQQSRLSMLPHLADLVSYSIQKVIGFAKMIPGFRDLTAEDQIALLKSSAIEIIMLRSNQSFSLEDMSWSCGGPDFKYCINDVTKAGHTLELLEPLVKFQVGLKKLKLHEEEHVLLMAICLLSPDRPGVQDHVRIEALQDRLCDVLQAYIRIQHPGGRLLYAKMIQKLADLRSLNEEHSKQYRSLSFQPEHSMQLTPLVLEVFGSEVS

C=C1/C(=C\C=C2/CCC[C@]3(C)[C@@H]([C@H](C)CC(=O)OC)CC[C@@H]23)C[C@@H](O)C[C@@H]1O [CTA-ME, Methyl (R)-3-((1R,3aS,7aR,E)-4-((Z)-2-((3S,5R)-3,5-dihydroxy-2-methylenecyclohexylidene)ethylidene)-7a-methyloctahydro-1H-inden-1-yl)butanoate]
level of activation of gene expression in comparison to 100 nM 1,25(OH)2D3 (VDR [1]): 30%
IC50 (VDR [2]): 8.16 µM
LD50 (Cell-titer Glo viability) (HEK293 cells): 13.9 µM
antirachitic activity [3]: antirachitic activity

C=C1/C(=C\C=C2/CCC[C@]3(C)[C@@H]([C@H](C)CCCC(C)(C)O)CC[C@@H]23)C[C@@H](O)C[C@@H]1O [1,25(OH)2D3, 1α,25-dihydroxyvitamin D3, reference compound]
production of NO in comparison to vehicle (RAW264.7): reduced the production of NO
IL-1β protein (HTRF) (IL-1β [4]): Reduced IL-1β protein

C=C1/C(=C\C=C2/CCC[C@]3(C)[C@@H]([C@H](C)CC(=O)O)CC[C@@H]23)C[C@@H](O)C[C@@H]1O [CTA, (R)-3-((1R,3aS,7aR,E)-4-((Z)-2-((3S,5R)-3,5-dihydroxy-2-methylenecyclohexylidene)ethylidene)-7a-methyloctahydro-1H-inden-1-yl)butanoic acid]
level of activation of gene expression in comparison to 100 nM 1,25(OH)2D3 (VDR [1]): 30%
IC50 (VDR [2]): 72.2 µM
LD50 (Cell-titer Glo viability) (HEK293 cells): 96.0 µM
binding to PXR (GST-hPXR-LBD): did not bind
induction of CAR-coactivator interactions (GST-CAR-LBD): did not bind to PXR or induce CAR-coactivator interactions
activation of thyroid receptor TRα (TRα-LBD): not activated
activation of thyroid receptor TRβ (TRβ-LBD): not activated
activation of retinoic acid receptor (RARα): not activated
activation of peroxisome proliferator-activated receptor (PPARγ-LBD): not activated
activation of liver X receptor α (LXR α): not activated
activation of liver X receptor β (LXR β): not activated
activation of farnesoid X receptor (hFXR): not activated
activation of estrogen receptor ERα (ERα-LBD): not activated
activation of estrogen receptor ERβ (ERβ-LBD): not activated
activation of androgen receptor (AR-LBD): not activated
activation of retinoid X receptor (RXRα-LBD): not activated
expression of CYP24A1 in the presence of 1,25(OH)2D3 (CYP24A1 [5]; Caco2, 18 h, co-treatment with 1,25(OH)2D3): strongly induced
CYP24A1 upregulation compared to lithocholic acid at 10 μM (CYP24A1 [5]; intestinal cells (Caco2), CTA at 10 μM): 100 fold
production of NO in comparison to vehicle (RAW264.7): significant reduction
cytotoxic effects (luminescence viability assay) (RAW264.7 cells): absence of any cytotoxic effects
iNOS gene transcription (RT-PCR) (iNOS): reduction of gene transcription was observed
IL-1β gene transcription (RT-PCR) (IL-1β [6]): reduction of gene transcription was observed
IL-1β protein (HTRF) (IL-1β [4]): Reduced IL-1β protein
CYP24A1 upregulation in DU145 cells (CYP24A1 [7]): 9 fold
recruitment of SRC-1 to VDR LBD [8]: induces recruitment of SRC-1
antirachitic activity [3]: antirachitic activity

NHPMLMNLLKDN [coactivator MED1 NR2 peptide]
binding result [9]: binds
